Test results taken from ChEMBL document CHEMBL3808295, “Discovery of enantioselectivity of urea inhibitors of soluble epoxide hydrolase” (Eur J Med Chem, 2016).

Columns and labels:
[1] = biological target: T1, Epoxide hydrolase 1 (Homo sapiens) (UniProt P07099); test: Inhibition of microsomal epoxide hydrolase in pooled human liver microsomes assessed as enzyme activity using styrene oxide as substrate at 10 uM incubated for 10 mins by UV-HPLC analysis relative to control; set-up: scale not given: the % may be the effect or the level left
T1 sequence (whole entry): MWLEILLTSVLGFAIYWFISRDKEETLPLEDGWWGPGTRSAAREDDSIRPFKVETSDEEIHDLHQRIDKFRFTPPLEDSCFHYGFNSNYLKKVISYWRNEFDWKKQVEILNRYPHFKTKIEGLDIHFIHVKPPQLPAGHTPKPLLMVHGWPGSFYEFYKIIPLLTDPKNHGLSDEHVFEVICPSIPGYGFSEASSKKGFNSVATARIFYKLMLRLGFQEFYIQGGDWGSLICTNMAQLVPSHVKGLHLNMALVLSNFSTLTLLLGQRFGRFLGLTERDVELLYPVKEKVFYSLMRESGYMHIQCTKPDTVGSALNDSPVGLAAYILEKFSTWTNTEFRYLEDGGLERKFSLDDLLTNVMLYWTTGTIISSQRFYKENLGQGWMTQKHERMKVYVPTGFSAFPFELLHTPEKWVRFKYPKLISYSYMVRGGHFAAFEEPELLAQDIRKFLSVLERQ
How it was run: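 Pooled human liver microsomes (0.2 mg/mL) incubated with styrene oxide (25 μM) and 10 μM test compound in 0.1 M Tris-HCl pH 9.0 at 37°C for 10 min; quenched with n-hexane, centrifuged, supernatant analysed by UV-HPLC (C18, 30°C, 40% methanol). Activity from styrene glycol formed, as percentage of control; valpromide positive control.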

[2] = biological target: T2, Bifunctional epoxide hydrolase 2 (Homo sapiens, UniProt P34913); test: Inhibition of soluble epoxide hydrolase (unknown origin) using 14,15-EET as substrate incubated for 20 mins by LC-MS/MS analysis
T2 sequence (P34913 whole entry): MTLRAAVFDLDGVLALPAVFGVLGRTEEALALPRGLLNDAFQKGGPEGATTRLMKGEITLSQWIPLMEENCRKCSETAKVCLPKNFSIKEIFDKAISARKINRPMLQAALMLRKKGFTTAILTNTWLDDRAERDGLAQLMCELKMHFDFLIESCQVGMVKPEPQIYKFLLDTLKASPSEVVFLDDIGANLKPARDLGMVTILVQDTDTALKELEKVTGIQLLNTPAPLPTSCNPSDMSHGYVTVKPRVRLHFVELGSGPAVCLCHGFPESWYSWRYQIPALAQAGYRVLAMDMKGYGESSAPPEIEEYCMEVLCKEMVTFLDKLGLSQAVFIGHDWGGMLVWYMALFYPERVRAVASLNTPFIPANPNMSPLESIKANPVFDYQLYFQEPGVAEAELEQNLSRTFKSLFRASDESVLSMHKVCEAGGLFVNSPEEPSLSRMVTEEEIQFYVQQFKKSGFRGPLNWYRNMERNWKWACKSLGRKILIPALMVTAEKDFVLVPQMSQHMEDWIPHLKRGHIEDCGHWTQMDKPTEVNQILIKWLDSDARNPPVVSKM

SMILES | Activity [1] [%] | IC50 [2] [nM]
C[C@@H](NC(=O)NCCCc1ccc(S(N)(=O)=O)cc1)c1ccccc1 | 101 | 2030
CC[C@@H](NC(=O)NCCCc1ccccc1)c1ccccc1 | 103 | 4500
CC[C@H](NC(=O)NCCCc1ccccc1)c1ccccc1 | 106 | 36
CCCC(CCC)C(N)=O | 50.9 | –
O=C(NCCCc1ccccc1)N[C@H](CO)c1ccccc1 | 107 | 20000
C[C@@H](NC(=O)NCCCc1ccccc1)C1CCCCC1 | 103 | 302
O=C(NCCCc1ccccc1)NCc1ccccc1 | 105 | 3260
CCC(C)NC(=O)NCCCc1ccccc1 (racemic) | 102 | 650
O=C(NCCCc1ccccc1)N1CCC[C@@H]1c1ccccc1 | 101 | 1510
C[C@H](NC(=O)NCCCc1ccccc1)C1CCCCC1 | 99.4 | 182
O=C(NCCCc1ccccc1)N[C@@H]1CCCc2ccccc21 | 106 | 13
C[C@@H](NC(=O)NCCCc1ccccc1)c1cccc2ccccc12 | 98.7 | 364
O=C(NCCCc1ccccc1)N[C@H]1CCc2ccccc21 | 112 | 65
C[C@H](NC(=O)NCCCc1ccccc1)c1ccccc1 | 84.6 | 44
O=C(NCCCc1ccccc1)N1CCC[C@H]1c1ccccc1 | 99.8 | 332

The next lines start with the values.

Activity [1] [%] | IC50 [2] [nM] | SMILES
101 | 63 | CC[C@H](C)NC(=O)NCCCc1ccccc1
106 | 13 | O=C(NCCCc1ccccc1)N[C@H]1CCCc2ccccc21
110 | 22 | O=C(NCCCc1ccccc1)N[C@@H]1CCc2ccccc21
102 | 1730 | C[C@@H](NC(=O)NCCCc1ccccc1)c1ccccc1
102 | 43 | C[C@H](NC(=O)NCCCc1ccccc1)c1cccc2ccccc12
102 | 2740 | O=C(NCCCc1ccccc1)N[C@@H](CO)c1ccccc1
99.9 | 22 | C[C@H](NC(=O)NCCCc1ccc(S(N)(=O)=O)cc1)c1ccccc1
